Results published in ChEMBL document CHEMBL1150837, “New sesquiterpene derivatives from the sponge Dysidea species with a selective inhibitor profile against human phospholipase A2 and other leukocyte functions” (J Nat Prod, 2001).
Calls of active or inactive are those of the source. The rule behind the calls is not given here.

Experiments:
[1] = biological target: Acidic phospholipase A2 2 (Naja naja) (UniProt P15445); test: Inhibition of Naja naja venom group 1 secretory phospholipase A2 at 10 uM by liquid scintillation counting
How it was run: (§1)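 Enzyme diluted in 100 mM Tris-HCl, 1 mM CaCl2, pH 7.5, preincubated 5 min at 37 °C with compound or vehicle. Substrate was autoclaved E. coli CECT 101 membranes labelled with [3H]oleic acid. Reaction ran 15 min, stopped with ice-cold BSA (0.07% w/v final), spun 1200g 10 min at 4 °C, supernatant counted. IC50 from ≥4 concentrations; mean ± SEM, n = 6.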

[2] = biological target: T1, Cytosolic phospholipase A2 (Mus musculus) (UniProt P47713); test: Inhibition of group 4 cytosolic phospholipase A2 in mouse RAW264.7 cells at 10 uM; assay type: cell-based
T1 sequence (whole entry): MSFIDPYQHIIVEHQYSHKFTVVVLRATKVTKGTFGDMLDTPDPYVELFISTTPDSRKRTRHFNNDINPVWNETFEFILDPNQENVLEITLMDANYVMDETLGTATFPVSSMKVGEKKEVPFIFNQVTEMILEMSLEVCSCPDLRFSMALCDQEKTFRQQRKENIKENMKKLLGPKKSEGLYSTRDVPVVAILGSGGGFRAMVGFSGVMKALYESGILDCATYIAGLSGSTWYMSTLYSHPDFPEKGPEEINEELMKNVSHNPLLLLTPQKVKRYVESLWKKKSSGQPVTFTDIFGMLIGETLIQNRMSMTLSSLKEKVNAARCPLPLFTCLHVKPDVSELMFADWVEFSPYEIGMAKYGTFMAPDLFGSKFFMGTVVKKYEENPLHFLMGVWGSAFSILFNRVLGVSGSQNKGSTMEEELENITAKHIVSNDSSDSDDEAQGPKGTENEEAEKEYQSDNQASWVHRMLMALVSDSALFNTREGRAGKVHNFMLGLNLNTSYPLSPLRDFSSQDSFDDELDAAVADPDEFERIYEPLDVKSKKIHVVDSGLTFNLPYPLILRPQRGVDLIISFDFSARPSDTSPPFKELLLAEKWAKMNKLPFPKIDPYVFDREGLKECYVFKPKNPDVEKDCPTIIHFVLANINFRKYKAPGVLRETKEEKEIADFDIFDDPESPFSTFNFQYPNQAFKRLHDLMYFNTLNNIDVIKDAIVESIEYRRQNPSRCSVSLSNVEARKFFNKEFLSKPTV
How it was run: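 Enzyme was the cytosolic fraction of RAW 264.7 macrophages. Substrate 1-palmitoyl-2-[14C]arachidonyl-sn-glycero-3-phosphocholine. Compound added in methanol (<1% final) just before the enzyme. Incubation 60 min at 37 °C, stopped with isopropanol-heptane-H2SO4. Released arachidonate extracted into hexane, cleaned on silica gel and counted. Mean ± SEM, n = 6.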

[3] = biological target: Phospholipase A2, major isoenzyme (Sus scrofa) (UniProt P00592); test: Inhibition of pig pancreatic group 1 secretory phospholipase A2 at 10 uM by liquid scintillation counting
How it was run: (§2)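 Substrate was E. coli CECT 101 membranes labelled with [3H]oleic acid and autoclaved. Enzyme in 100 mM Tris-HCl/1 mM CaCl2, pH 7.5, was preincubated 5 min at 37 °C with compound or vehicle, then incubated 15 min with membranes. The reaction was stopped with ice-cold BSA (final 0.07%) and centrifuged, and supernatant radioactivity was counted. IC50 from ≥4 concentrations; n = 6.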

[4] = biological target: Phospholipase A2, major isoenzyme (Sus scrofa, UniProt P00592); test: Inhibition of pig pancreatic group 1 secretory phospholipase A2 by liquid scintillation counting; how it was run: as §2
[5] = biological target: T2, Phospholipase A2, membrane associated (Homo sapiens) (UniProt P14555); test: Inhibition of human synovial recombinant group 2 secretory phospholipase A2 at 10 uM by liquid scintillation counting; how it was run: as §2
T2 sequence (whole entry): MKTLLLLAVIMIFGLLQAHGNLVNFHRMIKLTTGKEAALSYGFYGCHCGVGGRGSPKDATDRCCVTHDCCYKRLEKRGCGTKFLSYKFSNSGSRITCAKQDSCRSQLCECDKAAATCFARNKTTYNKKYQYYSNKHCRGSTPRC

[6] = biological target: T3, Phospholipase A2, membrane associated (Homo sapiens, UniProt P14555); test: Inhibition of human synovial recombinant group 2 secretory phospholipase A2 by liquid scintillation counting; how it was run: as §2
T3 sequence (P14555 whole entry): T2 sequence (whole entry)

[7] = biological target: T4, Phospholipase A2 (Apis mellifera) (UniProt P00630); test: Inhibition of bee venom group 3 secretory phospholipase A2 at 10 uM by liquid scintillation counting; how it was run: as §1
T4 sequence (whole entry): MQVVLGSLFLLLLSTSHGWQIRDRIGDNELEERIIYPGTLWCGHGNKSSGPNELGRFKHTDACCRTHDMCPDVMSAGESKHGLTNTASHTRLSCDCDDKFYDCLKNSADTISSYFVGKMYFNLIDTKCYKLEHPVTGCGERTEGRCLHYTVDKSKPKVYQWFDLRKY

Phospholipase A2 = biological target: T5, Phospholipase A2 (Apis mellifera, UniProt P00630); test: Inhibition of bee venom group 3 secretory phospholipase A2 by liquid scintillation counting; how it was run: as §1
T5 sequence (P00630 whole entry): T4 sequence (whole entry)

[8] = biological target: T1, Cytosolic phospholipase A2 (Mus musculus); test: Inhibition of group 4 cytosolic phospholipase A2 in mouse RAW264.7 cells; assay type: cell-based
How it was run: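 Enzyme source was cytosolic fractions of RAW 264.7 cells. Substrate was 1-palmitoyl-2-[14C]arachidonyl-PC (2 × 10^6 cpm). Compounds were added in methanol (final <1%) just before the enzyme. After 60 min at 37 °C, the reaction was stopped with isopropanol/heptane/0.5 M H2SO4 and extracted into hexane with silica gel. Released arachidonate was counted.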

[9] = Cytotoxicity against human neutrophils assessed as inhibition of cell viability at 10 uM after 16 to 40 hrs by MTT assay; assay type: cell-based, Neutrophil; settings: read-out: INH
How it was run: (§3)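 Cytotoxicity measured on purified human neutrophils as mitochondrial-dependent reduction of MTT to formazan; compounds tested up to 10 µM, reported as % inhibition of viability. Mean ± SEM, n = 6.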

Neutrophil [10] = test: Inhibition of TPA-induced chemiluminescence response in human neutrophils at 10 uM after 7 mins; assay type: functional
How it was run: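 Neutrophils (2.5 × 10^6/mL) mixed with luminol (40 µM) and stimulated with 1 µM TPA; chemiluminescence read at 7 min, the time of maximal production. % inhibition at 10 µM; mean ± SEM, n = 6.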

Neutrophil [11] = test: Inhibition of cytochalasin B and fMLP-stimulated human neutrophil degranulation assessed as inhibition of elastase release at 10 uM preincubated for 5 mins before cytochalasin B and fMLP challenge measured after 20 mins by microtiter plate assay; assay type: functional
How it was run: (§4)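 Neutrophils (2.5 × 10^6/mL) preincubated 5 min with compound or vehicle, then stimulated 10 min at 37 °C with cytochalasin B (10 µM) + FMLP (10 nM). Supernatants incubated 20 min at 37 °C with Boc-L-alanine p-nitrophenyl ester (200 µM); p-nitrophenol read at 414 nm. IC50 from ≥4 concentrations, n = 6.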

Neutrophil [12] = test: Inhibition of cytochalasin B and fMLP-stimulated human neutrophil degranulation assessed as inhibition of elastase release preincubated for 5 mins before cytochalasin B and fMLP challenge measured after 20 mins by microtiter plate assay; assay type: functional, cell-based; how it was run: as §4
[13] = Cytotoxicity against human neutrophils up to 10 uM after 16 to 40 hrs by MTT assay; assay type: cell-based; settings: neutrophil; how it was run: as §3
[14] = Homo sapiens, Neutrophil, read-out: IC50

Sequence of Acidic phospholipase A2 2 (Naja naja) (P15445 whole entry): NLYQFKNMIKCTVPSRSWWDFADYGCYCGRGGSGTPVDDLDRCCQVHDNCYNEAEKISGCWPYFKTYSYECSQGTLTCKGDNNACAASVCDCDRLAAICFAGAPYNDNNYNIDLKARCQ
Sequence of Phospholipase A2, major isoenzyme (Sus scrofa) (P00592 23-146 limits assumed): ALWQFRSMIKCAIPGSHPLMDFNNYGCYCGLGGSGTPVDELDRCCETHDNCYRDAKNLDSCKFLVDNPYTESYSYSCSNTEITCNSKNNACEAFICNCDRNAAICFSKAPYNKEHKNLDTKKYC
Sequence of Phospholipase A2, major isoenzyme (P00592 whole entry): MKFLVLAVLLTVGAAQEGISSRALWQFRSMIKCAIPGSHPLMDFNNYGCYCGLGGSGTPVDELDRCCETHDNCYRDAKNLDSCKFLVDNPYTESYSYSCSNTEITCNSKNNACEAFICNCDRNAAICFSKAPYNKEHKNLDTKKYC

Q: What does the source list for CC1=C(CC/C(C)=C/CCC2=CC[C@H](C3=CC(=O)O[C@H]3O)O[C@H]2O)C(C)(C)CCC1?
A: inhibition [1]: 17%; inhibition [2]: 44.6%

Q: For COC1=CC(=O)C(O)=C(C[C@@]2(C)CC[C@]3(C)C(C)=CCC[C@H]3[C@H]2C)C1=O [BOLINAQUINONE], which inhibition [1] is on record?
A: Its inhibition is 26%.

Q: What about the inhibition [3] of the same compound?
A: Its inhibition is 86.4%.

Q: What about the IC50 [4] of the same compound?
A: The IC50 was 0.4 µM.

Q: What about the inhibition [5] of the same compound?
A: The inhibition was 100%.

Q: And the IC50 [6]?
A: Its IC50 is 0.2 µM.

Q: And the inhibition [7]?
A: The inhibition was 99.1%.

Q: And the IC50 (Phospholipase A2)?
A: Its IC50 is 0.1 µM.

Q: What about the inhibition [8] of the same compound?
A: The inhibition was “inactive”.

Q: And the cytotoxicity at 10 µM [9]?
A: The cytotoxicity at 10 µM was 14%.

Q: What about the inhibition at 10 µM (Neutrophil [10]) of the same compound?
A: Its inhibition at 10 µM is 40.1%.

Q: And the inhibition at 10 µM (Neutrophil [11])?
A: Its inhibition at 10 µM is 68.1%.

Q: And the IC50 (Neutrophil [12]; [14])?
A: The IC50 was 5.2 µM.

Q: With COC(=O)[C@]1(O)C=C(OC)C(=O)[C@@H]1C[C@@]1(C)CC[C@]2(C)C(C)=CCC[C@H]2[C@H]1C [DYSIDENONE A] as the compound, how does the inhibition [8] read?
A: The inhibition was “inactive”.

Q: What about the Activity [13] of the same compound?
A: The Activity was “Non-toxic”.

Q: For COC(=O)[C@@]1(O)C=C(OC)C(=O)[C@H]1C[C@@]1(C)CC[C@]2(C)C(C)=CCC[C@H]2[C@H]1C [DYSIDENONE B], which inhibition [8] is on record?
A: The inhibition was “inactive”.

Q: What about the Activity [13] of the same compound?
A: Its Activity is “Non-toxic”.

Q: What does the source list for CC1=CCC[C@H]2[C@@H](C)[C@@](C)(CC3=C(O)C(=O)C=C(NCCS(=O)(=O)O)C3=O)CC[C@]12C [DYSIDINE]?
A: inhibition [1]: 0.7%; inhibition [3]: 1.2%; inhibition [5]: 73.8%; IC50 [6]: 2 µM; inhibition [7]: 33.4%; inhibition [8]: inactive; Activity [13]: Non-toxic; cytotoxicity at 10 µM [9]: 0.3%; inhibition at 10 µM (Neutrophil [10]): 44.4%; inhibition at 10 µM (Neutrophil [11]): 90.7%; IC50 (Neutrophil [12]; [14]): 1.3 µM; IC50 (Neutrophil [12]; neutrophil): Dose-dependent effect
